What was measured:
[1] = Inhibition of Aedes aegypti recombinant AChE1 expressed in baculovirus infected insect Sf9 cells using acetylthiocholine iodide as substrate measured over 60 secs by Ellman assay
In short: (§1)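 Dose-response Ellman assay on recombinant enzyme in 0.1 M phosphate pH 7.4 with 0.2 mM DTNB and 1 mM acetylthiocholine iodide. At least eight inhibitor concentrations were used, up to 1 mM, diluted from 100 mM DMSO stocks. Run manually at 30 °C with A412 read over 60 s. Activity is relative to uninhibited wells. IC50 was obtained by non-linear log[inhibitor] fitting from 2 replicates.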

[2] = biological target: Acetylcholinesterase (Anopheles gambiae) (UniProt Q869C3); test: Inhibition of Anopheles gambiae recombinant AChE1 expressed in baculovirus infected insect Sf9 cells at 50 uM using acetylthiocholine iodide as substrate measured over 60 secs by Ellman assay relative to control
In short: (§2)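 Single-concentration HTS with secreted, non-purified Sf-9-expressed mosquito AChE1 in growth medium. Assay in 0.1 M phosphate buffer pH 7.4 with 0.2 mM DTNB and 1 mM acetylthiocholine iodide. Compounds were tested at a final 50 µM from DMSO stocks. The A412 slope was read over 60 s. Activity was expressed relative to the mean of eight uninhibited control wells per plate.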

[3] = biological target: Acetylcholinesterase (Anopheles gambiae, UniProt Q869C3, G122S); test: Inhibition of Anopheles gambiae recombinant AChE1 G122S mutant using acetylthiocholine iodide as substrate by Ellman assay; in short: as §1
[4] = Inhibition of Aedes aegypti recombinant AChE1 expressed in baculovirus infected insect Sf9 cells at 50 uM using acetylthiocholine iodide as substrate measured over 60 secs by Ellman assay relative to control; in short: as §2
[5] = biological target: Acetylcholinesterase (Homo sapiens, UniProt P22303); test: Inhibition of human recombinant AChE using acetylthiocholine iodide as substrate measured over 60 secs by Ellman assay; in short: as §1
[6] = biological target: Acetylcholinesterase (Anopheles gambiae, UniProt Q869C3); test: Inhibition of Anopheles gambiae recombinant AChE1 expressed in baculovirus infected insect Sf9 cells using acetylthiocholine iodide as substrate measured over 60 secs by Ellman assay; in short: as §1
[7] = biological target: T1, Acetylcholinesterase (Mus musculus, UniProt P21836); test: Inhibition of mouse recombinant AChE using acetylthiocholine iodide as substrate measured over 60 secs by Ellman assay
T1 sequence (P21836 whole entry): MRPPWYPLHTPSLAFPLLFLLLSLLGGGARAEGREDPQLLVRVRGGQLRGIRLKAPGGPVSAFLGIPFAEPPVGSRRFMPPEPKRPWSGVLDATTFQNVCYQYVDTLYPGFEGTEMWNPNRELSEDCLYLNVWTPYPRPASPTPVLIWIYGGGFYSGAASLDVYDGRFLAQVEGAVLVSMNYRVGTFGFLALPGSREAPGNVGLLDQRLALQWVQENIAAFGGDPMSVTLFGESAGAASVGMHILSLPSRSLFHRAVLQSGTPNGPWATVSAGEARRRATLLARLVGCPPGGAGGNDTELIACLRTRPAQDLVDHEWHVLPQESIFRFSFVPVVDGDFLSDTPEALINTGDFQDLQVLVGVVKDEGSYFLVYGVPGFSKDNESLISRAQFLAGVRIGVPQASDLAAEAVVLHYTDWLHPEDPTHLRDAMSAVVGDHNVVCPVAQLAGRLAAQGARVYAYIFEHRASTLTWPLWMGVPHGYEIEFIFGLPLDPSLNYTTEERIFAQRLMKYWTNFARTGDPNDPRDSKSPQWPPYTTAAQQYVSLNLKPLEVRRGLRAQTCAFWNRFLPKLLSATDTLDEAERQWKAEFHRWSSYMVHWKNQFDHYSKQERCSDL

[8] = Selectivity ratio of IC50 for human recombinant AChE to IC50 for Aedes aegypti recombinant AChE1
[9] = Selectivity ratio of IC50 for human recombinant AChE to IC50 for Anopheles gambiae recombinant AChE1

Compound	IC50 [1]	inhibition [2]	IC50 [3]	inhibition [4]	IC50 [5]	IC50 [6]	IC50 [7]	Ratio IC50 [8]	Ratio IC50 [9]
CCN1CCN(C2CCN(C(=O)COc3ccc(-c4ccccc4)cc3)CC2)CC1	0.22 µM	92%	1.3 µM	76%	31 µM	0.21 µM	18 µM		
Fc1ccccc1COc1ccccc1CNCCN1CCOCC1	> 500 µM	23%		38%	> 500 µM	> 500 µM			
COc1ccc(CN2CC=C(c3ccc(F)cc3)CC2)cc1OCc1ccccc1	> 100 µM	86%		90%	> 200 µM	> 100 µM			
O=C(c1ccccc1F)N1CCN(C2CCN(Cc3ccccc3)CC2)CC1	12 µM	32%		33%	> 200 µM	17 µM		> 12	> 12
O=C(COc1ccccc1)N1CCN(C2CCN(Cc3ccccc3)CC2)CC1	19 µM	24%		18%	43 µM	21 µM		2	2
c1ccc(COc2ccc(CN3CCc4ccccc4C3)cc2)cc1		41%		80%	> 200 µM	2.9 µM		> 67	> 67
CCOc1ccc(-n2c(SCc3nc(-c4ccccc4C)no3)nnc2-c2ccccc2)cc1	> 1000 µM	63%		1%	> 1000 µM	> 1000 µM			
O=S(=O)(NCCSc1nnc(-c2ccco2)n1-c1ccccc1)c1ccccc1	> 1000 µM	76%		82%	> 1000 µM	> 1000 µM			
CCSc1nc2sc3c(c2c(=O)n1-c1ccccc1)CCN(Cc1ccccc1)C3	8.8 µM	94%		93%	5.1 µM	8.3 µM		0.6	0.6
O=C(COc1ccc(Cl)cc1Cl)Nc1ccc(CN2CCCCC2)cc1	0.44 µM	93%	1.2 µM	91%		0.26 µM			

Reference: ChEMBL document CHEMBL3861988, “Discovery of Selective Inhibitors Targeting Acetylcholinesterase 1 from Disease-Transmitting Mosquitoes” (J Med Chem, 2016)
